# Screening results from PubChem.
# Furin inhibitor: inhibitors of human furin; P09958; purified furin, fluorogenic substrate cleavage; inhibition, % at 20 µM or 30 µM; 0.061% of 220,000 active; AID 463115; in the data active = inhibition above about 25%
# Target sequence (P09958 108-714 limits assumed): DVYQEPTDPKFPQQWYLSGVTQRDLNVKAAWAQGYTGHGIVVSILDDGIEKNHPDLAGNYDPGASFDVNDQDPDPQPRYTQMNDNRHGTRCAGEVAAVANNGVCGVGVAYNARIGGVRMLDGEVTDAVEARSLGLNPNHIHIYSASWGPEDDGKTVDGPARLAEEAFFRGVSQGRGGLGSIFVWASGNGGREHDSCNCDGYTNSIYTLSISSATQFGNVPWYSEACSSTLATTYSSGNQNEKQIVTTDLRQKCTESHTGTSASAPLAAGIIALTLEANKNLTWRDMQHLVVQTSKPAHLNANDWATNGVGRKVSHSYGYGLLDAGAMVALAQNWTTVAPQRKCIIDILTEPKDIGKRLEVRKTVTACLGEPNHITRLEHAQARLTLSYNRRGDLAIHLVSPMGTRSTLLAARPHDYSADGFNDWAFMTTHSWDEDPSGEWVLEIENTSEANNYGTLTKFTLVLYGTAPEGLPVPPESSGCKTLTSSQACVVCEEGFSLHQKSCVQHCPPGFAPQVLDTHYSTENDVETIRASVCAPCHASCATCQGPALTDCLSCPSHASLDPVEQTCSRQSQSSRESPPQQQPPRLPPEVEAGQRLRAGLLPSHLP
# FXIa inh 1536: blocks human coagulation factor XIa protease activity | P03951 | purified FXIa, Boc-Glu-Ala-Arg-AMC fluorogenic substrate | inhibition, % at 5 µM | 0.14% of 220,000 active;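 active = inhibition of at least 40%; inactive = inhibition below 40%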;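 also: fluorescence of freed AMC excited at 355 nm; 0% = enzyme without compound and 100% = no enzyme blank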
# Biofilm kill mix: mixtures killing C. albicans biofilm. C. albicans biofilm persisters + clotrimazole, fluorescence viability; primary screen in compound mixtures of four per well. inhibition, % at 7.6 µM. 0.02% of 120,000 active. AID 1242;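 active = inhibition above 30.3% in the primary screen of four-compound pools, then above 30% when the compound was retested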;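 also: compounds exposed to preformed 24 h biofilms for 48 h; 0% = untreated biofilm control and 100% = clotrimazole plus chlorhexidine kill blank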
#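 Test system: C. albicans biofilms. Buffer or medium: RPMI/MOPS medium, pH 7.0. Timing: 48 h compound exposure at 37 °C. Technique: Alamar Blue fluorescence. Evaluation: percent inhibition of biofilm viability.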
# hK5 inh: blocks human kallikrein 5 protease activity; Q9Y337; 0.59% of 210,000 active; recombinant hK5, fluorogenic AMC substrate cleavage; inhibition, % at 5 µM;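 active = inhibition of 40% or more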;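 also: 0% = enzyme controls without compound and 100% = no-enzyme blanks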
# Thrombin inh: blocks human thrombin protease activity. alpha-thrombin, Boc-VPR-AMC fluorogenic substrate cleavage. inhibition, % at 5 µM. 0.26% of 220,000 active. AID 1046;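 active = inhibition at or above 40%; inactive = inhibition below 40%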;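 also: 0% = enzyme with no compound and 100% = wells without enzyme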
#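 Material: human alpha-thrombin enzyme / Medium: pH 7.5 Tris (50 mM) with NaCl 150 mM, Tween 20 0.05% / Compound: single-point dosing at 5 µM, 0.2% DMSO / Incubation: enzyme reaction carried out at room temperature / Detection: AMC fluorescence, 355/460 nm / Read-out basis: percent inhibition scaled between no-compound controls and no-enzyme blanks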
# FXIIa inh: blocks human coagulation factor XIIa protease activity | P00748 | purified FXIIa, Boc-QGR-AMC fluorogenic substrate, 2 h | inhibition, % at 5 µM | 0.3% of 220,000 active | AID 800; in the data active = inhibition above about 40%;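 also: 0% = enzyme with no compound and 100% = blank without enzyme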
# * marks the source's active call; other numbers are inactive results; nt = no result shown. Only some compounds are listed: those with a hit (about 1.1% of all), similar ones and a draw of the others.
SMILES,Furin inhibitor,FXIa inh 1536,Biofilm kill mix,hK5 inh,Thrombin inh,FXIIa inh
COc1ccc(-c2ncccc2OC(=O)C23CC4CC(CC(C4)C2)C3)cc1,-40.7,2.8,-2.8,60.2*,17.8,-0.5
CCc1ccc[n+](-c2[nH]c(=O)sc2/C=N/NC([S-])=Nc2ccccc2)c1,6.5,-10.0,2.5,16.6,34.4,-0.9
CC1CCC(C(=O)NC(C(=O)NCc2cccnc2)C(C)C)CC1 (centres undefined),-18.0,-0.9,nt,-2.3,2.0,9.8
CCOC(=O)Cc1csc(NC(=O)c2sc3nc4ccc(CC)cc4cc3c2N)n1,-27.6,43.1*,nt,90.6*,23.6,21.2
Cc1nn(CCc2nn[nH]n2)c2nc(C(F)(F)F)cc(C(F)(F)F)c12,-25.5,-1.8,nt,-53.6,-0.1,11.8
O=C(c1ccc(N2CCCC2=O)cc1)N1CCCCCC1,-19.8,31.8,nt,-12.2,-6.8,57.4*
Nc1ccc2c(c1)nc(Cc1ccccc1)n2CCO,-31.3,3.1,13.2,-0.5,-4.4,6.5
COc1cccc(Nc2ccc(Nc3cccc(OC)c3)nn2)c1,-9.7,9.3,9.6,53.2*,15.1,6.6
O=C(NC1CCCC1)C(c1ccccn1)N(C(=O)c1csnn1)C1CC1 (centres undefined),-16.6,44.1*,nt,-4.3,2.3,14.6
CC(C)(C)C(=O)N1NC(=Nc2ccccc2)SC1(C)C,-5.3,30.8,13.6,33.7,6.2,40.4*
COc1ccc(NC(=O)Cn2cnc3c(nnn3-c3ccc(C)cc3)c2=O)cc1,-27.1,-4.0,12.8,-6.3,-0.6,2.3
Cc1ccccc1Cn1cnc2c(NS(C)(=O)=O)c(C)c(C)cc21,-27.0,0.9,nt,-0.8,2.5,40.9*
CCOC(=O)c1sc2ccc(S(=O)(=O)N3CCOCC3)cc2c1N,-29.0,4.8,nt,55.6*,38.5,10.2
C=C(C)CNC(=S)N/N=C(\C)c1cccc(NC(C)=O)c1,6.3,48.8*,14.2,74.7*,11.5,34.4
CCOC(=O)N1CCN(C(=O)CCNS(=O)(=O)c2ccc3c(c2)c(=O)n(C)c(=O)n3C)CC1,-27.1,-4.5,8.7,2.0,13.9,11.5
O=C(C[n+]1cc(-c2ccccc2)n2c1CCC2)Nc1nc(-c2ccccc2)cs1,-23.8,30.0,11.0,41.6*,18.1,40.9*
NNC(=O)c1cccc(Cn2cc(Br)c([N+](=O)[O-])n2)c1,-9.8,0.8,17.3,1.0,-1.9,5.7
CCCOc1ccc(/C=N/NC(=O)C2CCCN2S(=O)(=O)c2ccc(Cl)cc2)cc1 (centres undefined),-8.0,14.1,nt,49.4*,13.6,25.7
O=C(NC1CCCc2ccccc21)C1CCN(S(=O)(=O)c2ccccc2F)CC1 (centres undefined),2.2,5.8,9.9,28.2,29.2,87.8*
CN1CCN(Cc2cc(=O)oc3cc4c(cc23)CCC4)CC1,-8.2,0.0,nt,-2.6,-1.7,5.4
CC(=O)Cc1nsc(NC(=O)c2ccc(-c3cccc(Cl)c3)o2)n1,-24.8,-3.8,11.9,7.9,-1.8,5.3
NNC(=O)c1oc2nc(-c3ccco3)cc(-c3ccco3)c2c1N,25.0*,5.4,6.8,5.1,1.2,7.2
COc1cc(/C=C/C(=O)OCc2c(C)noc2C)ccc1OC(F)F,8.8,38.6,9.3,54.1*,12.6,34.7
CCc1nnc(NC(=O)CSc2nnc(C3CCCCC3)n2-c2cccc(Cl)c2)s1,29.5*,8.7,nt,-21.6,4.8,17.4
Cn1c(SCC(=O)NC(C)(C)C)nnc1-c1ccc(C(C)(C)C)cc1,-19.0,17.3,nt,41.5*,18.3,9.1
SMILES,Furin inhibitor,FXIa inh 1536,Biofilm kill mix,hK5 inh,Thrombin inh,FXIIa inh
FC(F)(F)c1nnc2n1N=C(c1cccs1)CS2,-16.6,-3.8,4.0,-3.0,-9.0,4.2
O=C(C[n+]1cnn(CC(=O)c2ccc(Cl)cc2Cl)c1)c1ccc([N+](=O)[O-])cc1,-17.0,3.6,6.9,0.1,51.2*,7.1
O=C(CCl)Nc1ccc(N2CCCCCC2)cc1,-12.6,-0.2,9.0,2.4,-0.6,8.2
CC(C)(C)c1ccc(OCC(=O)N2CCCCCC2)c(Br)c1,-7.3,-1.8,-2.8,-3.6,-0.9,2.9
Cc1ccc(Cn2cc(/C=N/NC(=O)Cc3nnc(NC(=O)c4ccc(C)cc4)s3)c3ccccc32)cc1,-5.3,27.6,8.6,9.8,31.4,40.1*
CCc1ccc(C2CC(c3ccccc3)n3ncnc3N2)cc1 (centres undefined),-11.0,-14.6,nt,45.0*,-3.6,-9.1
CCOc1cccc2c1OC1(C)CC2NC(=O)N1Cc1ccccc1 (centres undefined),-8.2,62.2*,35.1,37.8,3.7,36.7
COc1ccc(S(=O)(=O)Nc2cc3c4c(oc3c3ccccc23)CC(C)(C)CC4=O)cc1,-31.8,3.0,nt,47.5*,23.7,-4.6
O=C(Nc1ccccn1)c1nc(-c2ccccc2)n(-c2ccccc2)n1,-24.2,8.1,-12.1,-9.8,-3.7,3.3
COC(=O)c1ccc(Cn2c(O)c(N=NC(N)=S)c3ccccc32)o1,-18.9,1.8,18.6,1.9,-4.5,5.9
Cn1c(SCC(=O)c2ccccc2)nnc1-c1ccncc1,-33.1,-4.1,-11.9,-16.3,4.7,-1.6
COc1cc(/C=N/Nc2cc(C)nc(NS(=O)(=O)c3ccc(C)cc3)n2)ccc1O,-0.2,1.9,11.0,-11.8,-7.2,8.5
O=C(Nc1ccccc1)Nc1ccccc1-n1ccnc1,-25.8,0.7,10.6,-2.5,nt,8.6
Cc1ccc(S(=O)(=O)N2CCN(CC(=O)N/N=C\c3ccccn3)CC2)cc1,-4.0,-4.5,8.1,2.5,20.4,9.2
CC1=CC2=C(OC1N(C)C)c1cccc3cccc(c13)C2=O (centres undefined),-25.2,8.6,nt,50.2*,27.3,24.1
CCC(=O)N1CCN(CCN=CC2=C(O)CC(C)(C)CC2=O)CC1,-15.4,10.1,nt,40.5*,16.9,-9.3
COc1cccc(CNc2ccc(S(N)(=O)=O)cc2)c1OC,-21.9,5.8,nt,31.1,17.8,107.5*
CC(NC(=O)COC(=O)/C=C/c1ccco1)c1ccccc1 (centres undefined),-23.3,4.0,8.4,3.9,-0.1,12.3
CCS(=O)(=O)N1CCCC(c2nc(-c3cccc(OC)c3)no2)C1 (centres undefined),-5.7,4.6,nt,40.3*,15.3,18.8
CC(=O)Nc1cccc(C(=O)/C=C/c2ccc(C)cc2)c1,-7.3,9.8,13.8,61.4*,17.5,32.1
COc1ccc(/C=C2\CCCC3C2=NN(C(=O)CSc2ncn[nH]2)C3c2ccc(OC)cc2)cc1 (centres undefined),4.1,-1.2,16.5,-18.7,-9.4,-2.7
Cc1oc(C(C)(C)C)cc1C(=O)Nc1ccc2c(c1)OCCO2,-22.0,0.0,nt,40.1*,21.6,3.0
O=C(COC(=O)C1CC(=O)N(Cc2ccco2)C1)c1ccc(OC(=O)c2ccco2)cc1 (centres undefined),-11.7,25.3,nt,31.4,23.5,40.5*
Cc1cc(C)n2nc(C(=O)Nc3ccc(S(=O)(=O)N(C)C)cc3)nc2n1,0.9,1.4,15.9,-9.1,-4.1,8.1
Cc1cc(NC(=O)CCSc2ccccc2)no1,-18.6,-2.2,14.9,-4.0,-11.3,3.0
COc1cccc(CNc2ccc(N3CCCCC3)cc2)c1OC,-15.8,15.8,nt,13.0,-0.6,11.5
CCOC(=O)C1(Cc2ccccc2C)CCCN(Cc2ccc(NC(C)=O)cc2)C1 (centres undefined),-10.7,-1.4,-2.3,nt,-2.9,2.6
